{
  "source": "ChEMBL document CHEMBL4024713",
  "about": "“Novel aryl piperazines for alleviation of 'andropause' associated prostatic disorders and depression” (Eur J Med Chem, 2017)",
  "key": {"[1]": {"system": "Rattus norvegicus", "assay": "Anti-androgenic activity in citral-induced prostatic hyperplasia Sprague-Dawley rat model assessed increase in distinction between stromal and acinar compartments at 10 mg/kg, po administered once daily coadministered with citral for 21 days measured 24 hrs last post dose by hematoxyline and eosin stainig based light microscopic analysis", "format": "functional, organism-based", "procedure,_shortened": "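Adult male Sprague-Dawley rats (250-280 g, n = 5), citral 100 mg/kg orally once daily for 28 days. From day 8, compound or flutamide at 10 mg/kg orally once daily for the remaining 21 days. Prostate weight is expressed relative to the citral group (100%). Prostates fixed in 10% formalin; 5 μ sections stained with H&E, examined by light microscopy.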"}, "[2]": {"assay": "Cmax in Sprague-Dawley rat serum at 10 mg/kg, po administered as single dose by LC-MS/MS analysis", "format": "ADME, organism-based", "design": "dose 10 mg/kg, route oral", "procedure,_shortened": "(§1)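 Male Sprague Dawley rats (250 ± 25 g), fasted overnight (12-16 h), n = 3 per time point; single 10 mg/kg dose orally by feeding needle, or iv from DMSO solution. Serum, prostate and hypothalamus collected up to 48 h post oral dose; hypothalamus from three rats pooled. LC-MS/MS (MRM, phenacetin internal standard), linear 5-400 ng/mL; noncompartmental and compartmental analysis.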"}, "[3]": {"system": "PC-3", "assay": "Cytotoxicity against human PC3 cells after 24 hrs by MTT assay", "format": "functional, cell-based", "details": "PC-3, 24 h"}, "[4]": {"system": "Rattus norvegicus", "assay": "Toxicity in citral-induced prostatic hyperplasia Sprague-Dawley rat model assessed as effect on seminal vesicle weight at 10 mg/kg, po administered once daily coadministered with citral for 21 days measured 24 hrs last post dose", "format": "organism-based", "details": "in vivo"}, "[5]": {"system": "Rattus norvegicus", "assay": "Toxicity in citral-induced prostatic hyperplasia Sprague-Dawley rat model assessed as effect on epididymis weight at 10 mg/kg, po administered once daily coadministered with citral for 21 days measured 24 hrs last post dose", "format": "organism-based", "details": "in vivo"}, "[6]": {"assay": "Tmax in Sprague-Dawley rat hypothalamus at 10 mg/kg, po administered as single dose by LC-MS/MS analysis", "format": "ADME, organism-based", "procedure,_shortened": "as §1"}, "[7]": {"system": "Mus musculus", "assay": "Toxicity in Swiss albino mouse assessed as effect on locomotor activity at 20 mg/kg, po measured at 5 mins interval for 90 mins by open field test", "format": "organism-based", "details": "in vivo", "procedure,_shortened": "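Male Swiss albino mice in an activity chamber, infrared beam-break counting over 24 intervals of 5 min (120 min). Oral dosing after the 6th interval; six animals per group.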"}, "[8]": {"system": "Rattus norvegicus", "assay": "Toxicity in citral-induced prostatic hyperplasia Sprague-Dawley rat model assessed as effect on testis weight at 10 mg/kg, po administered once daily coadministered with citral for 21 days measured 24 hrs last post dose", "format": "organism-based", "details": "in vivo"}, "[9]": {"system": "DU-145", "assay": "Cytotoxicity against human DU145 cells after 24 hrs by MTT assay", "format": "functional, cell-based", "details": "DU-145, 24 h"}, "[10]": {"assay": "Clearance in Sprague-Dawley rat serum at 10 mg/kg, po administered as single dose by LC-MS/MS analysis", "format": "ADME, organism-based", "procedure,_shortened": "as §1"}, "[11]": {"system": "Mus musculus", "assay": "Anti-depressant like activity in Swiss albino mouse assessed as reduction in immobility time at 20 mg/kg, po administered 60 mins prior to test measured for 5 mins by forced swim test relative to control", "format": "functional", "design": "scale not given: the % may be the effect or the level left", "procedure,_shortened": "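Male Swiss albino mice (20-25 g); compound 20 mg/kg, imipramine 60 mg/kg or fluoxetine 20 mg/kg given orally in 1% gum acacia (10 mL/kg). After 60 min: 15 min pre-swim in a water cylinder (10 cm depth, 25 ± 1 °C), then retest at 24 h. Immobility recorded for 5 min after 1 min acclimatization; N = 7-9, mean ± SEM, unpaired t-test.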"}, "[12]": {"assay": "AUClast in Sprague-Dawley rat prostate at 10 mg/kg, po administered as single dose by LC-MS/MS analysis", "format": "ADME, organism-based, Prostate gland", "details": "in vivo", "procedure,_shortened": "as §1"}, "[13]": {"assay": "Clearance in Sprague-Dawley rat prostate at 10 mg/kg, po administered as single dose by LC-MS/MS analysis", "format": "ADME, organism-based, Prostate gland", "details": "in vivo", "procedure,_shortened": "as §1"}, "[14]": {"assay": "Oral bioavailability in Sprague-Dawley rat serum at 10 mg/kg administered as single dose by LC-MS/MS analysis", "format": "ADME, organism-based", "procedure,_shortened": "as §1"}, "[15]": {"assay": "AUClast in Sprague-Dawley rat serum at 10 mg/kg, iv administered as single dose by LC-MS/MS analysis", "format": "ADME, organism-based", "design": "dose 10 mg/kg, route intravenous, time 0 - last", "procedure,_shortened": "as §1"}, "[16]": {"assay": "Cmax in Sprague-Dawley rat serum at 10 mg/kg, iv administered as single dose by LC-MS/MS analysis", "format": "ADME, organism-based", "design": "dose 10 mg/kg, route intravenous", "procedure,_shortened": "as §1"}, "[17]": {"assay": "Half life in Sprague-Dawley rat hypothalamus at 10 mg/kg, po administered as single dose by LC-MS/MS analysis", "format": "ADME, organism-based", "procedure,_shortened": "as §1"}, "[18]": {"assay": "Tmax in Sprague-Dawley rat serum at 10 mg/kg, po administered as single dose by LC-MS/MS analysis", "format": "ADME, organism-based", "procedure,_shortened": "as §1"}, "[19]": {"assay": "Cmax in Sprague-Dawley rat prostate at 10 mg/kg, po administered as single dose by LC-MS/MS analysis", "format": "ADME, organism-based, Prostate gland", "design": "dose 10 mg/kg, route oral", "procedure,_shortened": "as §1"}},
  "note": "Activity calls are given as the source filed them. No cut-off for these calls is given here.",
  "data": [
    {"compound": "c1ccc(N2CCN(CCCN3CCN(c4ccccn4)CC3)CC2)nc1", "values": [
      {"measurement": "Activity", "setting": "[1]", "value": "Active"},
      {"measurement": "Cmax", "setting": "[2]", "value": 329, "unit": "ng/mL"},
      {"measurement": "EC50", "setting": "[3]", "value": "> 80", "unit": "µM"},
      {"measurement": "Activity", "setting": "[4]", "value": "Non-Toxic"},
      {"measurement": "Activity", "setting": "[5]", "value": "Non-Toxic"},
      {"measurement": "Tmax", "setting": "[6]", "value": 1, "unit": "h"},
      {"measurement": "Activity", "setting": "[7]", "value": "Non-Toxic"},
      {"measurement": "Activity", "setting": "[8]", "value": "Non-Toxic"},
      {"measurement": "EC50", "setting": "[9]", "value": "> 80", "unit": "µM"},
      {"measurement": "CL/F", "setting": "[10]", "value": 65, "unit": "mL/min/kg"},
      {"measurement": "Activity", "setting": "[11]", "value": 69.4, "unit": "%"},
      {"measurement": "AUClast", "setting": "[12]", "value": 10.7, "unit": "µg·h/g"},
      {"measurement": "CL", "setting": "[13]", "value": 0.3, "unit": "g/h/kg"},
      {"measurement": "bioavailability", "setting": "[14]", "value": 35.4, "unit": "%"},
      {"measurement": "AUC(0-t)", "setting": "[15]", "value": 2500, "unit": "ng·h/mL"},
      {"measurement": "Cmax", "setting": "[16]", "value": 520, "unit": "ng/mL"},
      {"measurement": "half-life", "setting": "[17]", "value": 129, "unit": "h"},
      {"measurement": "Tmax", "setting": "[18]", "value": 1, "unit": "h"},
      {"measurement": "Cmax", "setting": "[19]", "value": 572, "unit": "ng/g"}
    ]}
  ]
}
